Assay results of several laboratories.
Protocols differ between the studies behind these lines. pIC50: −log10 of the molar value.
Effect on: cell growth or viability

`COCCOCOc1cc(OCc2ccc(Br)cc2)c(C(=O)/C=C/c2ccc(C(=O)O)cc2)cc1C12CC3CC(CC(C3)C1)C2` has a pIC50 of 6.08 (Jurkat; ATP luminescence; 24 h).
With `Cl.O[C@]12C=C(c3nccc4c3[nH]c3ccccc34)[C@@H]3CCN(CCCC/C=C\CC1)C[C@@]31C[C@@H]3/C=C\CCCCN3[C@H]12` the IC50 was 0.88 µg/mL (BT-549; neutral red; 48 h).
`N.N.[Cl][Pt][Cl]` gave a pIC50 of 5.23 (MIA PaCa-2; resazurin; 72 h).
The pIC50 of `CC1=C2C[C@H]3[C@@H](CC=C4C[C@@H](O)CC[C@@]43C)[C@@H]2CC[C@]12O[C@@H]1C[C@H](C)CN[C@H]1[C@H]2C` is reported as 4.77 (MIA PaCa-2; MTS; 96 h).
`COc1c2c(cc3c1OCO3)[C@]13C=C[C@H](OC)C[C@@H]1[N@](C2)C[C@H]3OC(=O)c1ccoc1` has a pIC50 of < 5.00 (MOLT-4; WST-1).
`C[C@H]1O[C@H](Oc2c(-c3ccc(O)c(O)c3)oc3cc(O)cc(O)c3c2=O)[C@@H](O)[C@@H](O)[C@@H]1O` gave a pIC50 of 3.72 (SW780; ATP luminescence; 72 h).
`N.N.[Cl][Pt][Cl]` has a pIC50 of 4.33 (PLC; 48 h).
For `COc1cccc2c1C(=O)c1c(O)c3c(c(O)c1C2=O)C[C@@](O)(C(=O)CO)C[C@@H]3O[C@H]1C[C@H](N)[C@H](O)[C@H](C)O1`, the IC50 was 1.5 µg/mL (BT-549; 48 h).
With `COCCOCOc1cc(O)c(-c2cc(-c3ccc(C(=O)O)cc3)n(C)n2)cc1C12CC3CC(CC(C3)C1)C2` the pIC50 was 5.33 (Jurkat; ATP luminescence; 24 h).
With `COc1c2c(cc3c1OCO3)[C@]13C=C[C@H](OC)C[C@@H]1[N@](C2)C[C@H]3OC(=O)c1ccco1` the pIC50 was < 5.00 (MOLT-4; WST-1).
